Results: PubChem BioAssay AID2363 (The Scripps Research Institute Molecular Screening Center, 2010)

Molecular target: Protein phosphatase methylesterase 1 (Homo sapiens) (UniProt Q9Y570)
Assay: in situ PME-1 block, PP2A methylation – HeLa cells, demethylated PP2A western blot, orthogonal assay for PME-1 inhibitor project, late-stage follow-up (AID 2363)
Conditions: demethylated PP2A western blot chemiluminescence, stronger effect = higher value
Procedure, shortened: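 Test system: Cultured HeLa cells | Reagent: Cellular PP2A as the PME-1 demethylation substrate | Dosing: 5 and 20 µM compound | Schedule: Cell treatment at 37 °C | Measured by: SDS-PAGE immunoblot with HRP antibody against demethylated PP2A C-terminus, chemiluminescence | Measure: % inhibition of PP2A demethylation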

[1] = PP2A demethylation inhibition, at 20 µM

Chain of Protein phosphatase methylesterase 1 (Homo sapiens) (Q9Y570 whole entry, looked up): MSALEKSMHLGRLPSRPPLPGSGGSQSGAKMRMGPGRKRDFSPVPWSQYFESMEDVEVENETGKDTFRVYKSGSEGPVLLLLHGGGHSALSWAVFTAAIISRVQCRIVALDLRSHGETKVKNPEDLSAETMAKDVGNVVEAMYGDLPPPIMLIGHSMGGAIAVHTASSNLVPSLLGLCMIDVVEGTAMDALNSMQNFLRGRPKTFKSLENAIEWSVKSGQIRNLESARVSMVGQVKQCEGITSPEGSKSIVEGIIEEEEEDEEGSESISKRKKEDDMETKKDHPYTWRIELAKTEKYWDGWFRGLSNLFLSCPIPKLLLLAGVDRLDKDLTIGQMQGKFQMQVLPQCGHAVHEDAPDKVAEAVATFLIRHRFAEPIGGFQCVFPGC

Structure (SMILES) | inhibition [1] [%] | inhibition (at 5 µM) [%]
N#C/C(=C\c1cccn1S(=O)(=O)c1cccc(C#N)c1)S(=O)(=O)c1ccc(F)cc1 | 95 | 60
N#C/C(=C\c1cccn1S(=O)(=O)c1cccc([N+](=O)[O-])c1)S(=O)(=O)c1ccc(F)cc1 | 98 | 65
